Reference: ChEMBL document CHEMBL1671756, “In vitro and in vivo antifungal susceptibilities of the Mucoralean fungus Cunninghamella” (2010)
≈ marks a conversion by molar mass, not a printed value. Calls of active or inactive are those of the source. The rule behind the calls is not given here.

How the values were obtained:
[1] = test system: Cunninghamella bertholletiae; assay: Antifungal activity against Cunninghamella bertholletiae UTHSC 05-2275 infected in neutropenic OF1 mouse assessed as increase in mouse survival rate at 80 mg/kg, po qd administered 1 day after infection for 7 days relative to untreated control; type: functional, organism-based; set-up: dose 80 mg/kg
Procedure, shortened: (§1)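 Male OF1 mice, about 30 g, made neutropenic with cyclophosphamide 200 mg/kg i.p. plus 5-fluorouracil 150 mg/kg i.v. 1 day before challenge. Infected i.v. via the lateral tail vein with 1 × 10⁴ CFU of hemacytometer-counted sporangiospores in 0.2 ml saline. Ceftazidime 5 mg/day s.c. on days 1–7. Oral treatment started 24 h after challenge; 10 mice per group; checked daily for 20 days; Kaplan-Meier mean survival time, log-rank test.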

[2] = test system: Cunninghamella bertholletiae; assay: Antifungal activity against Cunninghamella bertholletiae UTHSC 05-2275 after 24 hrs by broth microdilution method; type: functional; conditions: UTHSC 05-2275, 24 h
Procedure, shortened: (§2)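 CLSI broth microdilution for filamentous fungi. Isolates were stored at −80°C and subcultured on potato dextrose agar at 35°C. MICs were read after 24 h. […] The QC strain was Paecilomyces variotii ATCC 36257.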

[3] = test system: Cunninghamella bertholletiae; assay: Antifungal activity against Cunninghamella bertholletiae FMR-9598 after 24 hrs by broth microdilution method; type: functional; conditions: FMR-9598, 24 h; procedure, shortened: as §2
[4] = test system: Cunninghamella bertholletiae; assay: Antifungal activity against Cunninghamella bertholletiae UTHSC 04-2581 after 24 hrs by broth microdilution method; type: functional; conditions: UTHSC 04-2581, 24 h; procedure, shortened: as §2
[5] = test system: Cunninghamella bertholletiae; assay: Antifungal activity against Cunninghamella bertholletiae UTHSC 03-2241 after 24 hrs by broth microdilution method; type: functional; conditions: UTHSC 03-2241, 24 h; procedure, shortened: as §2
[6] = test system: Cunninghamella bertholletiae; assay: Antifungal activity against Cunninghamella bertholletiae UTHSC 06-1945 after 24 hrs by broth microdilution method; type: functional; conditions: UTHSC 06-1945, 24 h; procedure, shortened: as §2
[7] = Antifungal activity against Cunninghamella echinulata UTHSC 03-3725 after 24 hrs by broth microdilution method; type: functional; procedure, shortened: as §2
[8] = Antifungal activity against Cunninghamella echinulata FMR 10974 after 24 hrs by broth microdilution method; type: functional; procedure, shortened: as §2
[9] = Antifungal activity against Cunninghamella echinulata FMR 10973 after 24 hrs by broth microdilution method; type: functional; procedure, shortened: as §2
[10] = Antifungal activity against Cunninghamella echinulata UTHSC 01-2298 after 24 hrs by broth microdilution method; type: functional; procedure, shortened: as §2
[11] = test system: Cunninghamella bertholletiae; assay: Antifungal activity against Cunninghamella bertholletiae UTHSC 05-2275 infected in neutropenic OF1 mouse assessed as decreased fungal load in lung at 60 mg/kg, po qd administered 1 day post infection measured after 4 to 5 days relative to untreated control; type: functional, organism-based; set-up: dose 60 mg/kg
Procedure, shortened: (§3)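 Neutropenic male OF1 mice (cyclophosphamide 200 mg/kg i.p. plus 5-fluorouracil 150 mg/kg i.v., day −1) were given 1 × 10⁴ CFU sporangiospores i.v. in 0.2 ml saline. Treatment from 24 h: 0.8 mg/kg i.v. or oral doses once daily; 10 mice per group. Killed at day 5 (day 4 if moribund). About half of brain, lungs and kidneys homogenized in saline; 10-fold dilutions plated on PDA for 24 h at 35°C; log₁₀ CFU/g tissue.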

[12] = test system: Cunninghamella bertholletiae; assay: Antifungal activity against Cunninghamella bertholletiae UTHSC 05-2275 infected in neutropenic OF1 mouse assessed as decreased fungal load in kidney at 60 mg/kg, po qd administered 1 day post infection measured after 4 to 5 days relative to untreated control; type: functional, organism-based; set-up: dose 60 mg/kg; procedure, shortened: as §3
[13] = test system: Cunninghamella bertholletiae; assay: Antifungal activity against Cunninghamella bertholletiae UTHSC 05-2275 infected in neutropenic OF1 mouse assessed as decreased fungal load in lung at 80 mg/kg, po qd administered 1 day post infection measured after 4 to 5 days relative to untreated control; type: functional, organism-based; set-up: dose 80 mg/kg; procedure, shortened: as §3
[14] = test system: Cunninghamella bertholletiae; assay: Antifungal activity against Cunninghamella bertholletiae UTHSC 05-2275 infected in neutropenic OF1 mouse assessed as decreased fungal load in kidney at 80 mg/kg, po qd administered 1 day post infection measured after 4 to 5 days relative to untreated control; type: functional, organism-based; set-up: dose 80 mg/kg; procedure, shortened: as §3
[15] = test system: Cunninghamella bertholletiae; assay: Antifungal activity against Cunninghamella bertholletiae UTHSC 06-1945 infected in neutropenic OF1 mouse assessed as decreased fungal load in kidney at 60 mg/kg, po qd administered 1 day post infection measured after 4 to 5 days relative to untreated control; type: functional, organism-based; set-up: dose 60 mg/kg; procedure, shortened: as §3
[16] = test system: Cunninghamella bertholletiae; assay: Antifungal activity against Cunninghamella bertholletiae UTHSC 06-1945 infected in neutropenic OF1 mouse assessed as decreased fungal load in lung at 60 mg/kg, po qd administered 1 day post infection measured after 4 to 5 days relative to untreated control; type: functional, organism-based; set-up: dose 60 mg/kg; procedure, shortened: as §3
[17] = test system: Cunninghamella bertholletiae; assay: Antifungal activity against Cunninghamella bertholletiae UTHSC 03-2241 infected in neutropenic OF1 mouse assessed as decreased fungal load in lung at 60 mg/kg, po qd administered 1 day post infection measured after 4 to 5 days relative to untreated control; type: functional, organism-based; set-up: dose 60 mg/kg; procedure, shortened: as §3
[18] = test system: Cunninghamella bertholletiae; assay: Antifungal activity against Cunninghamella bertholletiae UTHSC 03-2241 infected in neutropenic OF1 mouse assessed as decreased fungal load in kidney at 60 mg/kg, po qd administered 1 day post infection measured after 4 to 5 days relative to untreated control; type: functional, organism-based; set-up: dose 60 mg/kg; procedure, shortened: as §3
[19] = test system: Cunninghamella bertholletiae; assay: Antifungal activity against Cunninghamella bertholletiae UTHSC 03-2241 infected in neutropenic OF1 mouse assessed as decreased fungal load in lung at 0.8 mg/kg, iv qd administered 1 day post infection measured after 4 to 5 days relative to untreated control; type: functional, organism-based; set-up: dose 0.8 mg/kg; procedure, shortened: as §3
[20] = test system: Cunninghamella bertholletiae; assay: Antifungal activity against Cunninghamella bertholletiae UTHSC 04-2581 infected in neutropenic OF1 mouse assessed as decreased fungal load in kidney at 0.8 mg/kg, iv qd administered 1 day post infection measured after 4 to 5 days relative to untreated control; type: functional, organism-based; set-up: dose 0.8 mg/kg; procedure, shortened: as §3
[21] = test system: Cunninghamella bertholletiae; assay: Antifungal activity against Cunninghamella bertholletiae UTHSC 04-2581 infected in neutropenic OF1 mouse assessed as decreased fungal load in lung at 60 mg/kg, po qd administered 1 day post infection measured after 4 to 5 days relative to untreated control; type: functional, organism-based; set-up: dose 60 mg/kg; procedure, shortened: as §3
[22] = test system: Cunninghamella bertholletiae; assay: Antifungal activity against Cunninghamella bertholletiae UTHSC 04-2581 infected in neutropenic OF1 mouse assessed as decreased fungal load in kidney at 60 mg/kg, po qd administered 1 day post infection measured after 4 to 5 days relative to untreated control; type: functional, organism-based; set-up: dose 60 mg/kg; procedure, shortened: as §3
[23] = test system: Cunninghamella bertholletiae; assay: Antifungal activity against Cunninghamella bertholletiae FMR-9598 infected in neutropenic OF1 mouse assessed as decreased fungal load in kidney at 0.8 mg/kg, iv qd administered 1 day post infection measured after 4 to 5 days relative to untreated control; type: functional, organism-based; set-up: dose 0.8 mg/kg; procedure, shortened: as §3
[24] = test system: Cunninghamella bertholletiae; assay: Antifungal activity against Cunninghamella bertholletiae FMR-9598 infected in neutropenic OF1 mouse assessed as decreased fungal load in lung at 60 mg/kg, po qd administered 1 day post infection measured after 4 to 5 days relative to untreated control; type: functional, organism-based; set-up: dose 60 mg/kg; procedure, shortened: as §3
[25] = test system: Cunninghamella bertholletiae; assay: Antifungal activity against Cunninghamella bertholletiae FMR-9598 infected in neutropenic OF1 mouse assessed as decreased fungal load in kidney at 60 mg/kg, po qd administered 1 day post infection measured after 4 to 5 days relative to untreated control; type: functional, organism-based; set-up: dose 60 mg/kg; procedure, shortened: as §3
[26] = test system: Cunninghamella bertholletiae; assay: Antifungal activity against Cunninghamella bertholletiae UTHSC 04-2581 infected in neutropenic OF1 mouse assessed as decreased fungal load in brain at 60 mg/kg, po qd administered 1 day post infection measured after 4 to 5 days relative to untreated control; type: functional, organism-based; set-up: dose 60 mg/kg; procedure, shortened: as §3
[27] = test system: Cunninghamella bertholletiae; assay: Antifungal activity against Cunninghamella bertholletiae UTHSC 04-2581 infected in neutropenic OF1 mouse assessed as increase in mouse survival rate at 60 mg/kg, po qd administered 1 day after infection for 7 days relative to untreated control; type: functional, organism-based; set-up: dose 60 mg/kg; procedure, shortened: as §1

Compound | Activity [1] | MIC [2] | MIC [3] | MIC [4] | MIC [5] | MIC [6] | MIC [7] | MIC [8] | MIC [9] | MIC [10] | Activity [11] | Activity [12] | Activity [13] | Activity [14] | Activity [15] | Activity [16] | Activity [17] | Activity [18] | Activity [19] | Activity [21] | further results
C[C@@H]1[C@H](O)[C@@H](C)/C=C/C=C/C=C/C=C/C=C/C=C/C=C/[C@H](O[C@@H]2O[C@H](C)[C@@H](O)[C@H](N)[C@@H]2O)C[C@@H]2O[C@](O)(C[C@@H](O)C[C@@H](O)[C@H](O)CC[C@@H](O)C[C@@H](O)CC(=O)O[C@H]1C)C[C@H](O)[C@H]2C(=O)O [AMPHOTERICIN B] | Active | 2 µg/mL (≈ 2.16 µM) | 2 µg/mL (≈ 2.16 µM) | 4 µg/mL (≈ 4.33 µM) | 4 µg/mL (≈ 4.33 µM) | 4 µg/mL (≈ 4.33 µM) | 8 µg/mL (≈ 8.66 µM) | 8 µg/mL (≈ 8.66 µM) | 4 µg/mL (≈ 4.33 µM) | 16 µg/mL (≈ 17.3 µM) | Active | Active | Active | Active | Active | Active | Active | Active | Active | Active | Activity [20]: Active; Activity [22]: Active; Activity [23]: Active; Activity [24]: Active; Activity [25]: Active
CC[C@@H]([C@H](C)O)n1ncn(-c2ccc(N3CCN(c4ccc(OC[C@@H]5CO[C@@](Cn6cncn6)(c6ccc(F)cc6F)C5)cc4)CC3)cc2)c1=O [POSACONAZOLE] | Active | 0.5 µg/mL (≈ 0.713 µM) | 0.5 µg/mL (≈ 0.713 µM) | 0.5 µg/mL (≈ 0.713 µM) | 0.5 µg/mL (≈ 0.713 µM) | 0.5 µg/mL (≈ 0.713 µM) | 1 µg/mL (≈ 1.43 µM) | > 16 µg/mL | > 16 µg/mL | 16 µg/mL (≈ 22.8 µM) | Active | Active | Active | Active | Active | Active | Active | Active | Active | Active | Activity [26]: Active; Activity [22]: Active; Activity [23]: Active; Activity [24]: Active; Activity [25]: Active; Activity [27]: Active
